Most compounds without a hit are left out; they make up all but 3.8% or so of the library.
FN deposition inh: inhibitors of fibronectin matrix deposition, primary screen, AH1F cells, Alexa488-fibronectin fluorescence, plate reader | hit rate 0.086% among 350,000 | AID 743247, 2014 | inhibition, % at 12.6 µM | AH1F fibroblasts, overnight;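 active means mean inhibition across replicates of 30% or more, regardless of how many single replicates reach that level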
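test system = AH1F fibroblasts assembling fluorescent fibronectin matrix | quantity = 10000 AH1F cells per well | buffer or medium = DMEM plus 2% serum, read in PBS | doses = single dose, pinned | incubation = 1 h cell attachment, overnight exposure to compound and label | detection = fluorescence at 485 nm excitation, 525 nm emission | read-out basis = inhibition from reduced deposited-fibronectin fluorescence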
XiGFP reactiv: activators of inactive X chromosome reactivation, primary screen, imaging, XiGFP fibroblasts, GFP high-content imaging, set 2; XiGFP mouse fibroblasts, % GFP-positive cells imaging, 3 d; cells co-treated with 5-aza-dC sensitizer; scaled so ellipticine positive control = 100%; activation, % at 7.58 µM; hit rate 0.055% among 360,000;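 active means mean normalized replicate activation at least 10% and every replicate at or above 10%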
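Material: XiGFP fibroblasts, SV40-immortalized. Buffer or medium: DMEM plus 5-aza-dC sensitizer. Compound: single concentration per compound, delivered by pin transfer. Times: 3 days compound exposure. Controls: ellipticine 6 µM.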
ARNT TACC3 PPI: disruptors of ARNT/TACC3 protein interaction, primary screen, biochemical, AlphaScreen, single concentration | hit rate 0.66% among 390,000 | inhibition, % at 9.99 µM | AlphaScreen His-ARNT PAS-B/GST-TACC3 binding, luminescence; TACC3 fragment carries E629A point mutation | AID 623870, 2012 | Transforming acidic coiled-coil-containing protein 3 (Homo sapiens), Q9Y6A5;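 active means mean inhibition of replicates at least 50% and at least half of replicates each reaching 50%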
SIRT5 inh: SIRT5 desuccinylase inhibitors, primary screen, biochemical, fluorescence imaging, single point, set 5; NAD-dependent protein deacylase sirtuin-5, mitochondrial (Homo sapiens), Q9NXA8; Purified SirT5, succinyl-peptide AMC, trypsin-coupled fluorescence; AID 652115, 2013; inhibition, % at 15 µM; hit rate 1.1% among 330,000; in the data active means inhibition above about 15%
FGF22 binding: binders of human FGF22 protein, primary screen, FGF22 synaptogenesis inhibitor project, biophysical, thermal shift, single point. Fibroblast growth factor 22 (Homo sapiens), Q9HCT0. recombinant FGF22 thermal shift, SYPRO orange fluorescence; percent of sucrose octasulfate shift, DMSO zero. activity (Tm shift, normalised), % at 9.99 µM. hit rate 1.5% among 340,000. AID 651658, 2012;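 active means mean Tm shift, scaled 0 neutral to 100 positive control, at about 1.3% or above, every replicate too, limit read from the data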
Target sequence (Q9HCT0 whole entry, looked up): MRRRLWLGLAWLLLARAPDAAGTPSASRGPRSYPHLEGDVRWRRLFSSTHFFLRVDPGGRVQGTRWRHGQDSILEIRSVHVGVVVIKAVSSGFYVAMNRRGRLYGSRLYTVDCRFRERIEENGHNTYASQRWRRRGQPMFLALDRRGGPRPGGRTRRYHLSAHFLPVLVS
DENV2 CPE: inhibitors of DENV2 cytopathic effect, primary screen, cell-based, plate reader, single concentration; CPE inhibition, % at 9.99 µM; DENV2-infected cells, cytopathic effect rescue; hit rate 1.7% among 350,000; in the data active means CPE inhibition above about 20%, passing the limit was not always enough; tested in BHK-21 cells
Numbers stand for hits; 0 = inactive; ? = inconclusive; - = not tested or not shown.

SMILES	FN deposition inh	XiGFP reactiv	ARNT TACC3 PPI	SIRT5 inh	FGF22 binding	DENV2 CPE
CCCCCCc1ccc(N2C[C@H](Cc3ccccc3)[C@@H](CC(=O)NCc3ccc(OC)cc3)C2=O)cc1	0	0	0	-	0	0
Cc1cccnc1NS(=O)(=O)c1ccccc1	0	0	-	-	43.6	0
CCC(C)C(NC(N)=O)C(=O)Nc1ccc(C(=O)OC)cc1 (configuration not stated)	0	0	0	0	43.4	0
CN1CCN(NC(=S)NC(C)(C)CC(C)(C)C)CC1	0	0	-	0	43	0
O=C(CSc1nnc(-c2ccccc2)c(-c2ccccc2)n1)NCC1CCCO1 (configuration not stated)	0	0	0	-	43.2	?
O=C(C[C@H]1CC[C@@H]2[C@H](COC[C@@H](O)CN2C(=O)c2cccnc2)O1)NCc1ccc(-c2ccccc2)cc1	0	0	0	0	0	23.4
CCOc1cc([N+](=O)[O-])cc(/C=N/NC(=O)c2c(-c3ccccc3)noc2C)c1O	-	-	57	-	-	-
COCCCNc1oc(-c2ccccc2OC)nc1C#N	-	-	0	-	-	-
Cc1cc(C(F)(F)F)nc(SCCN2CCOCC2)c1C#N	0	0	0	0	43	0
Cc1ccc(NC(=O)CSC(C)C(=O)OCC(=O)N2CCN(C(=O)c3ccco3)CC2)cc1 (configuration not stated)	0	0	0	0	0	85.9
O=C(NCc1ccc(F)cc1)c1cccnc1C(=O)O	0	0	0	23.3	0	?
CSc1ccccc1NC(=O)c1cnc2n(c1=O)CCS2	0	0	0	0	0	?
CC=Cc1ccc2n(c1=O)C[C@H]1[C@H](CO)[C@@H](C(=O)Nc3ccc(-c4ccccc4)cc3)N(CC)[C@@H]21 (mixture of isomers)	-	0	0	0	0	0
CCOc1cc2c(C#N)c(N(CC)CC)nc(N)c2c(N)n1	0	0	0	-	0	0
CCOC(=O)Nc1ccc(S(=O)(=O)N2CCOCC2)cc1	0	-	0	-	-	-
CCN=c1scc(C)n1/N=C/c1cc(Br)c(O)c(Br)c1	0	0	0	0	43.1	0
COCCN(C[C@H]1[C@H](c2ccccc2)[C@@H](CO)N1C(=O)C1CC1)C(C)=O	0	0	0	0	0	0
C[C@@H]1CN([C@H](C)CO)S(=O)(=O)c2ccc(C#CCN(C)C)cc2O[C@H]1CN(C)C(=O)C1CCC1	-	0	0	0	0	0
CC(Oc1ccc(Cl)cc1Cl)C(=O)NCCCN1CCOCC1 (configuration not stated)	0	0	0	0	0	62
O=C(NCC1CC1)[C@H]1[C@H](CO)[C@H]2Cn3c(ccc(-c4cccc(F)c4)c3=O)[C@H]2N1CC1CCOCC1	-	0	0	0	0	0
CC(C)C[C@@H](COc1ccccc1)N1CCN(Cc2ccccc2)CCC1=O	0	0	0	-	0	28
O=C(C[C@@H]1C=C[C@@H](NC(=O)c2ccc(F)cc2)[C@@H](CO)O1)NCCc1ccccc1	0	0	0	0	0	0
O=S1(=O)CCOC[C@H](Cc2ccccc2)N1Cc1cccc(F)c1	0	0	0	-	0	32
